Test results as given in ChEMBL document CHEMBL4725340, “New coumarin-benzotriazole based hybrid molecules as inhibitors of acetylcholinesterase and amyloid aggregation” (Bioorg Med Chem Lett, 2020).
Activity calls are given as the source filed them. The rule behind the calls is not given here.

Assays:
Cholinesterase = Cholinesterase (Equus caballus, UniProt P81908); assay: Inhibition of equine serum BuChE by Ellman's method
Method in brief: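 Ellman's method with equine serum BuChE, run as for AChE; triplicate experiments; IC50 (50% inhibitory concentration) as mean ± SD of three independent experiments.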

Acetylcholinesterase [1] = target: T1, Acetylcholinesterase (Electrophorus electricus, UniProt O42275); assay: Inhibition of electric eel AChE by Ellman's method
[2] = target: Amyloid-beta precursor protein (Homo sapiens) (UniProt P05067); assay: Inhibition of copper-induced amyloid beta (1 to 42) (unknown origin) aggregation at 50 uM by thioflavin T based fluorescence assay relative to control
Method in brief: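 Thioflavin T fluorescence assay of copper-mediated Aβ1-42 aggregation; test sample at 50 μM; curcumin as reference anti-amyloidogenic agent; percentage inhibition of aggregation estimated.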

SH-SY5Y = assay: Cytotoxicity against human SH-SY5Y cells at 0.001 to 100 uM after 24 hrs by MTT assay
[3] = Metal chelating activity assessed as compound-Cu2+ complex formation by measuring blue shift in absorption intensity at 5 uM by UV spectra analysis
Acetylcholinesterase [4] = target: T1, Acetylcholinesterase; assay: Mixed type inhibition of electric eel AChE assessed as inhibition constant using varying levels of acetylthiocholine as substrate by reciprocal Lineweaver-Burk plot analysis
Method in brief: (§1)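 Kinetics with electric eel AChE (Ellman's method): no inhibitor plus three inhibitor concentrations, substrate varied over […] (so in the source); double-reciprocal Lineweaver-Burk plots overlaid; slope/intercept changes and intersection quadrant used to assign inhibition type; Ki calculated from the plots.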

[5] = Metal chelating activity assessed as compound-Zn2+ complex formation by measuring blue shift in absorption intensity at 5 uM by UV spectra analysis
[6] = Metal chelating activity assessed as compound-Mg2+ complex formation by measuring blue shift in absorption intensity at 5 uM by UV spectra analysis
[7] = target: Cholinesterase (Equus caballus) (UniProt P81908); assay: Inhibition of equine serum BuChE at 50 to 100 uM by Ellman's method; conditions: dose microM 50-100
Method in brief: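 Equine serum BuChE by Ellman's method, with the test compound at two additional single concentrations, 50 and 100 μM; inhibition read at each.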

[8] = target: Acetylcholinesterase (Electrophorus electricus) (UniProt O42275); assay: Mixed type inhibition of electric eel AChE assessed as increase in Km by reciprocal Lineweaver-Burk plot analysis; method in brief: as §1
[9] = Metal chelating activity assessed as formation of Cu2+-compound complex stoichiometry ratio of 2:1 at 5 uM in presence of CuCl2 by UV spectra analysis
[10] = target: Acetylcholinesterase (Electrophorus electricus) (UniProt O42275); assay: Mixed type inhibition of electric eel AChE assessed as decrease in Vmax by reciprocal Lineweaver-Burk plot analysis; method in brief: as §1
DNA [11] = assay: Protection against Fenton reagent-induced Escherichia coli plasmid pBR322 DNA cleavage assessed as reduction in supercoiled circular DNA(1) form to open circular DNA(2) at 0.2 to 1 mM; assay type: nucleic-acid assay; conditions: dose mM 0.2-1
DNA [12] = assay: Protection against Fenton reagent-induced Escherichia coli plasmid pBR322 DNA cleavage assessed as reduction in supercoiled circular DNA(1) form to linear circular DNA(3) at 0.2 to 1 mM; assay type: nucleic-acid assay; conditions: dose mM 0.2-1
[13] = Metal chelating activity assessed as compound-Fe2+ complex formation by measuring blue shift in absorption intensity at 5 uM by UV spectra analysis

Amyloid-beta precursor protein (Homo sapiens), sequence (P05067 whole entry): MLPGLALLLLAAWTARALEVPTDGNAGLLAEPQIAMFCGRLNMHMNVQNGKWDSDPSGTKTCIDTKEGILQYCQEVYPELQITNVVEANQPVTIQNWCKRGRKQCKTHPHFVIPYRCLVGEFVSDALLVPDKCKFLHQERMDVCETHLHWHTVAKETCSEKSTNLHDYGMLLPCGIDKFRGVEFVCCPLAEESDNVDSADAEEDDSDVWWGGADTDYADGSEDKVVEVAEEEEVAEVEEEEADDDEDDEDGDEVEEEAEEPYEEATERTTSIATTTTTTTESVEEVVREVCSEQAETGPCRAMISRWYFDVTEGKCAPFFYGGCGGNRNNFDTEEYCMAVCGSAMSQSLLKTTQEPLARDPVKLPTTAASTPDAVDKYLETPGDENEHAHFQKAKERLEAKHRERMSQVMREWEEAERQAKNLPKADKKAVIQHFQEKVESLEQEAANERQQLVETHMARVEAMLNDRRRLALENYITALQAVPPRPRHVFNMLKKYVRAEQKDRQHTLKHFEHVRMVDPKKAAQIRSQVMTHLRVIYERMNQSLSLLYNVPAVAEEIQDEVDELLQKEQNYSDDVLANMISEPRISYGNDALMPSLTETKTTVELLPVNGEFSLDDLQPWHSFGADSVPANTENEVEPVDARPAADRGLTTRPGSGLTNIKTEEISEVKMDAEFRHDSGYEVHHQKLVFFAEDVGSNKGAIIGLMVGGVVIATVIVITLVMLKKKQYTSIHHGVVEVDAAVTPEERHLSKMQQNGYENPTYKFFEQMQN
T1 sequence (O42275 whole entry): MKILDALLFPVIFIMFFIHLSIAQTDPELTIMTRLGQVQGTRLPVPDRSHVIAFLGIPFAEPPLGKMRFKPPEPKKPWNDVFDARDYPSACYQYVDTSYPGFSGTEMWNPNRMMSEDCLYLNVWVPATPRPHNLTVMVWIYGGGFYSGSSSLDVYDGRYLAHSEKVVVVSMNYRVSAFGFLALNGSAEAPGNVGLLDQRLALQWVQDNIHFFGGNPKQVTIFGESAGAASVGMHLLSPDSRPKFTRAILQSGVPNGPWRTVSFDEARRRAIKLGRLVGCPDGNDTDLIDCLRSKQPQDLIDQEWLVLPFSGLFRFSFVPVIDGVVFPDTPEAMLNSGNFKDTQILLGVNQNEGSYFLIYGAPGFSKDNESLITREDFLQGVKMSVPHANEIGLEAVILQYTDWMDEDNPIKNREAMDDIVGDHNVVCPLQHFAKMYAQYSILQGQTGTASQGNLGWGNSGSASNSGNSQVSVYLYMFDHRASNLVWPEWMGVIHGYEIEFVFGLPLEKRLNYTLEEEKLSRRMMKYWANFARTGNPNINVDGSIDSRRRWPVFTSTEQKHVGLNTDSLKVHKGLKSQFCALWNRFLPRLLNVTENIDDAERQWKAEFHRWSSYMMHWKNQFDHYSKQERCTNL
Cholinesterase, sequence (P81908 whole entry): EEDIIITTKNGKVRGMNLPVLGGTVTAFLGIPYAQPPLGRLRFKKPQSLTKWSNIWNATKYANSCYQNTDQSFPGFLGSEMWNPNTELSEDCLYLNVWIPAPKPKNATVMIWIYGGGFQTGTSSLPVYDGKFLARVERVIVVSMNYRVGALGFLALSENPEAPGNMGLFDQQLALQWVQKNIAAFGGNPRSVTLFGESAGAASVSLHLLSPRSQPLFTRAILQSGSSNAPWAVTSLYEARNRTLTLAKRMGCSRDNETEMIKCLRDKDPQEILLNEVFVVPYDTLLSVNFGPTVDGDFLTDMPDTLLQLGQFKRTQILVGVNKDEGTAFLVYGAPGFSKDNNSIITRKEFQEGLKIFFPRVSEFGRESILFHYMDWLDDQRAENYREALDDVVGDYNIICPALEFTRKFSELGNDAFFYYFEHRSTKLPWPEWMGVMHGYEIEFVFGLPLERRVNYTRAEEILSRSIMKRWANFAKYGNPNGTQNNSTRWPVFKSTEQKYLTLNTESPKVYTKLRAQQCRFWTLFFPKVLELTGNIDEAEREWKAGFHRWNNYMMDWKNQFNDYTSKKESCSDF
Acetylcholinesterase (Electrophorus electricus), sequence (O42275 24-633 limits assumed): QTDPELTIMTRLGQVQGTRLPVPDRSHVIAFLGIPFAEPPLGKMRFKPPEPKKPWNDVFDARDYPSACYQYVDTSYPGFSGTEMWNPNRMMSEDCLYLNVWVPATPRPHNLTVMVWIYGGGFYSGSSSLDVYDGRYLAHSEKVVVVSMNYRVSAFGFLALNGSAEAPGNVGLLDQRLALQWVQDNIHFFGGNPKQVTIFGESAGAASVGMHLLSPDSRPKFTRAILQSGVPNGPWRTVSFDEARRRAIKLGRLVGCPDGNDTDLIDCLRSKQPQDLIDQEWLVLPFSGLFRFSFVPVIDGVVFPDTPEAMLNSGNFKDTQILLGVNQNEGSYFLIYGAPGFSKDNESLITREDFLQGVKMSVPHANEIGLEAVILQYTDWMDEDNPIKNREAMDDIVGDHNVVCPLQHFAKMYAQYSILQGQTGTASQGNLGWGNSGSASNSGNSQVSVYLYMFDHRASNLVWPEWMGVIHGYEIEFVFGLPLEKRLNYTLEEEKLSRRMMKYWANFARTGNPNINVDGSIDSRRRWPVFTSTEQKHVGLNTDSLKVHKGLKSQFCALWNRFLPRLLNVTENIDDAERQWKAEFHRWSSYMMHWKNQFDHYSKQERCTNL
Cholinesterase (Equus caballus), sequence (P81908 whole entry): as the sequence (P81908 whole entry) above

Compound | IC50 (Cholinesterase) [µM] | IC50 (Acetylcholinesterase [1]) [µM] | inhibition [2] [%] | further results
O=c1ccc2ccc(OCCCCn3cc(Cn4nnc5ccccc54)nn3)cc2o1 | ≥ 10 | 4.33 | 11.4 | 
O=c1ccc2ccc(OCCCCCn3cc(Cn4nnc5ccccc54)nn3)cc2o1 | ≥ 10 | 5.43 | < 10 | 
O=c1ccc2ccc(OCCCCCCn3cc(Cn4nnc5ccccc54)nn3)cc2o1 | ≥ 10 | ≥ 10 | < 10 | 
O=c1cc(OCCn2cc(Cn3nnc4ccccc43)nn2)c2ccccc2o1 | ≥ 10 | 0.097 | 36.7 | 
O=c1ccc2ccc(OCCCCCn3cc(Cn4nc5ccccc5n4)nn3)cc2o1 | ≥ 10 | ≥ 10 | < 10 | 
O=c1ccc2ccc(OCCn3cc(COn4nnc5ccccc54)nn3)cc2o1 | ≥ 10 | 2.01 | 11.4 | 
O=c1cc(OCCCCCn2cc(Cn3nc4ccccc4n3)nn2)c2ccccc2o1 | ≥ 10 | 4.81 | < 10 | 
O=c1cc(OCCCCCCn2cc(COn3nnc4ccccc43)nn2)c2ccccc2o1 | ≥ 10 | ≥ 10 | < 10 | 
O=c1cc(OCCCCCCn2cc(Cn3nc4ccccc4n3)nn2)c2ccccc2o1 | ≥ 10 | 6.23 | < 10 | 
O=c1cc(OCCCn2cc(Cn3nc4ccccc4n3)nn2)c2ccccc2o1 | ≥ 10 | 1.67 | < 10 | 
O=c1ccc2ccc(OCCn3cc(Cn4nnc5ccccc54)nn3)cc2o1 | ≥ 10 | 2.11 | 29.4 | 
O=c1ccc2ccc(OCCCCCCn3cc(Cn4nc5ccccc5n4)nn3)cc2o1 | ≥ 10 | ≥ 10 | < 10 | 
O=c1ccc2ccc(OCCCCCn3cc(COn4nnc5ccccc54)nn3)cc2o1 | ≥ 10 | ≥ 10 | < 10 | 
O=c1cc(OCCCn2cc(COn3nnc4ccccc43)nn2)c2ccccc2o1 | ≥ 10 | 1.32 | < 10 | 
O=c1cc(OCCCCn2cc(Cn3nc4ccccc4n3)nn2)c2ccccc2o1 | ≥ 10 | 2.09 | < 10 | 
O=c1cc(OCCCCn2cc(COn3nnc4ccccc43)nn2)c2ccccc2o1 | ≥ 10 | 3.23 | < 10 | 

Compound | IC50 (Cholinesterase) [µM] | IC50 (Acetylcholinesterase [1]) [µM] | inhibition [2] [%] | further results
O=c1cc(OCCCCCn2cc(COn3nnc4ccccc43)nn2)c2ccccc2o1 | ≥ 10 | ≥ 10 | < 10 | 
O=c1ccc2ccc(OCCCn3cc(Cn4nnc5ccccc54)nn3)cc2o1 | ≥ 10 | 2.92 | 15.9 | 
O=c1cc(OCCCn2cc(Cn3nnc4ccccc43)nn2)c2ccccc2o1 | ≥ 10 | 0.059 | 34.3 | Activity (SH-SY5Y): Non-Toxic; Activity [3]: Active; Ki (Acetylcholinesterase [4]): 0.0417 nM; Activity [5]: Active; Activity [6]: inactive; inhibition [7]: Active; inhibition [8]: Active; Activity [9]: Active; inhibition [10]: Active; Activity (DNA [11]): Active; Activity (DNA [12]): Active; Activity [13]: Active
O=c1cc(OCCn2cc(COn3nnc4ccccc43)nn2)c2ccccc2o1 | ≥ 10 | 4.32 | 16.2 | 
COc1cc2c(cc1OC)C(=O)C(CC1CCN(Cc3ccccc3)CC1)C2 (stereo not drawn) [DONEPEZIL] |  |  |  | Activity (SH-SY5Y): Non-Toxic
O=c1ccc2ccc(OCCCCn3cc(Cn4nc5ccccc5n4)nn3)cc2o1 | ≥ 10 | 5.44 | < 10 | 
O=c1ccc2ccc(OCCCCCCn3cc(COn4nnc5ccccc54)nn3)cc2o1 | ≥ 10 | ≥ 10 | < 10 | 
O=c1cc(OCCCCCCn2cc(Cn3nnc4ccccc43)nn2)c2ccccc2o1 | ≥ 10 | 5.42 | < 10 | 
O=c1cc(OCCCCn2cc(Cn3nnc4ccccc43)nn2)c2ccccc2o1 | ≥ 10 | 0.234 | 22.4 | 
O=c1ccc2ccc(OCCCCn3cc(COn4nnc5ccccc54)nn3)cc2o1 | ≥ 10 | ≥ 10 | < 10 | 
O=c1cc(OCCn2cc(Cn3nc4ccccc4n3)nn2)c2ccccc2o1 | ≥ 10 | 1.89 | < 10 | 
O=c1ccc2ccc(OCCCn3cc(COn4nnc5ccccc54)nn3)cc2o1 | ≥ 10 | 1.98 | < 10 | 
O=c1ccc2ccc(OCCn3cc(Cn4nc5ccccc5n4)nn3)cc2o1 | ≥ 10 | 1.18 | < 10 | 
O=c1cc(OCCCCCn2cc(Cn3nnc4ccccc43)nn2)c2ccccc2o1 | ≥ 10 | 1.14 | 11.4 | 
O=c1ccc2ccc(OCCCn3cc(Cn4nc5ccccc5n4)nn3)cc2o1 | ≥ 10 | 1.16 | < 10 | 
